From PubChem BioAssay come the findings set out here.

A short description of assay [1]: hit retest on RPL19A-GFP reporter strain – cell-based, S. cerevisiae, flow cytometry, cherry picks, mother/daughter gates, confirmation (AID 2270;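 active = GFP response below 50% of the DMSO control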). The settings on record: 3 h, at 10 µM, stronger effect = lower value, 100 = same GFP as DMSO wells.
The nature of assay [2]: yeast TOR pathway reporter LAP4-GFP change – cell-based, cherry picks, flow cytometry, mother/daughter gates, confirmation (AID 2271;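 active = GFP response above 150% of the DMSO control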;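 also: ratio of sample to DMSO plate mean so 100% equals DMSO level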). The settings on record: S. cerevisiae LAP4-GFP strain, 3 h, at 10 µM, stronger effect = higher value, 100 means same as DMSO control. An outline of the steps: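 Material: Alexa Fluor 633-labelled Saccharomyces cerevisiae GFP-fusion strain, single-plex | Amount: Yeast cells seeded at OD600 of 0.2 | Buffer or medium: SC growth medium | Schedule: 3 h exposure, 30 °C | Measured by: HT flow cytometry, GFP fluorescence channel | Evaluation: % GFP response vs DMSO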

A short description of assay [3]: TOR pathway reporter MEP2-GFP, retest of hits – S. cerevisiae, flow cytometry GFP, cherry picks, confirmation (AID 2272;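 active = GFP response above 150% of the DMSO control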;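 also: ratio of well signal to plate DMSO mean so 100% equals DMSO level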). Conditions: S. cerevisiae MEP2-GFP strain, 3 h, at 10 µM, stronger effect = higher value.
Assay [4] can be described thus: yeast AGP1-GFP fluorescence change, single-dose – cell-based, flow cytometry, S. cerevisiae, cherry picks, confirmation (AID 2273).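 Also: median GFP channel fluorescence over the whole cell population gate.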 The settings on record: S. cerevisiae AGP1-GFP strain, 3 h, at 10 µM.
Assay [5] is described as follows: TOR pathway CIT2 reporter hit retest – S. cerevisiae, GFP fusion, cherry picks, mother/daughter gates, confirmation (AID 2274). The settings on record: S. cerevisiae CIT2-GFP strain, flow cytometry, 3 h, at 10 µM, stronger effect = higher value.
[6] abbreviates: measured here: daughter cell gate.
Where [7] appears, read: measured here: mother cell gate.
The mark [8] stands for this setting: measured here: daughter cell gate response.
Setting [9] is: measured here: mother cell gate response.

Activity calls are given as the source filed them.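 The calls were made as follows, unless noted: active = GFP response above 150% of the DMSO level; inconclusive = fewer than 70 events counted for a yeast strain; inactive = the rest.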

As for `CCOC(=O)CSC1=NC(=O)/C(=C\c2ccc(Cl)cc2)S1`, the GFP response vs DMSO in assay [1] was 96.5% (inactive); in assay [1] (setting [6]), 87.9%; in assay [1] (setting [7]) it was 94.6%; in assay [3], 103% (inactive). The GFP response relative to DMSO in assay [2] was 197% (active); in assay [2] (setting [8]) it was 150%; in assay [2] (setting [9]), 186%. Further, the GFP response, % of DMSO is 116% (inactive) in assay [4], 88.9% (inactive) in assay [5], 81.6% in assay [5] (setting [6]) and 88.2% in assay [5] (setting [7]).

As for `O=C(COC(=O)c1n[nH]c2ccccc12)c1ccc(F)c(F)c1`, the GFP response vs DMSO is 97.1% (inactive) in assay [1], 98.7% in assay [1] (setting [6]), 96.3% in assay [1] (setting [7]) and 103% (inactive) in assay [3]. The GFP response relative to DMSO was 104% (inactive) in assay [2], 97.5% in assay [2] (setting [8]) and 106% in assay [2] (setting [9]). The GFP response, % of DMSO in assay [4] was 97% (inactive); in assay [5] it was 98.6% (inactive); in assay [5] (setting [6]), 101%; in assay [5] (setting [7]), 98.2%.

`O=C(Nc1ccccc1)c1ccccc1O`: the GFP response vs DMSO in assay [1] was 96.7% (inactive); in assay [1] (setting [6]), 97.3%; in assay [1] (setting [7]) it was 95.6%; in assay [3] it was 99.3% (inactive). Also, the GFP response relative to DMSO was 114% (inactive) in assay [2], 107% in assay [2] (setting [8]) and 114% in assay [2] (setting [9]). For the same molecule, the GFP response, % of DMSO in assay [4] is 97.3% (inactive); in assay [5] it was 93.1% (inactive); in assay [5] (setting [6]), 95.8%; in assay [5] (setting [7]) it was 92.6%.

For `CSc1nc2ccc(S(=O)(=O)N3CCCC3)cc2s1`, the GFP response vs DMSO was 90.5% (inactive) in assay [1], 85.5% in assay [1] (setting [6]), 93.3% in assay [1] (setting [7]) and 95.7% (inactive) in assay [3]. In addition, the values for the GFP response relative to DMSO in assay [2], in assay [2] (setting [8]) and in assay [2] (setting [9]) were 135% (inactive), 128% and 140%, respectively. Besides, the GFP response, % of DMSO is 94.1% (inactive) in assay [4], 78.2% (inactive) in assay [5], 75.2% in assay [5] (setting [6]) and 80.5% in assay [5] (setting [7]).

Consider `O=C(OC(c1ccc(NS(=O)(=O)c2ccccc2)cc1)(C(F)(F)F)C(F)(F)F)c1ccccc1`, for which the GFP response vs DMSO in assay [1] is 100% (inactive); in assay [1] (setting [6]) it was 101%; in assay [1] (setting [7]), 100%; in assay [3], 110% (inactive). For the same molecule, the GFP response relative to DMSO in assay [2] is 94.9% (inactive); in assay [2] (setting [8]), 95.1%; in assay [2] (setting [9]), 95.1%. Moreover, the GFP response, % of DMSO in assay [4] is 104% (inactive); in assay [5] it was 92.2% (inactive); in assay [5] (setting [6]), 95.2%; in assay [5] (setting [7]), 91.8%.

As for `COc1ccc(/C(C)=N/NC(=O)c2ccc(N(C)C)cc2)cc1`, the GFP response vs DMSO in assay [1] was 103% (inactive); in assay [1] (setting [6]) it was 102%; in assay [1] (setting [7]) it was 103%; in assay [3], 104% (inactive). Also, the GFP response relative to DMSO in assay [2] is 95% (inactive); in assay [2] (setting [8]), 94.1%; in assay [2] (setting [9]), 97.2%. Moreover, the GFP response, % of DMSO in assay [4] is 101% (inactive); in assay [5] it was 104% (inactive); in assay [5] (setting [6]) it was 103%; in assay [5] (setting [7]) it was 104%.

Turning to `COc1ccccc1-c1noc(CCC(=O)Nc2cccc(C)c2)n1`, the GFP response vs DMSO is 99.9% (inactive) in assay [1], 100% in assay [1] (setting [6]), 100% in assay [1] (setting [7]) and 97.5% (inactive) in assay [3]. The values for the GFP response relative to DMSO in assay [2], in assay [2] (setting [8]) and in assay [2] (setting [9]) were 96.5% (inactive), 96.5% and 96.5%, respectively. Further, the GFP response, % of DMSO is 90.8% (inactive) in assay [4], 95% (inactive) in assay [5], 98.3% in assay [5] (setting [6]) and 95.6% in assay [5] (setting [7]).

`CC1=NNC(=O)/C1=C\c1cn(-c2ccccc2)nc1-c1ccc(Cl)cc1`: the GFP response vs DMSO was 97.6% (inactive) in assay [1], 98.3% in assay [1] (setting [6]), 98.5% in assay [1] (setting [7]) and 101% (inactive) in assay [3]. Also, the GFP response relative to DMSO in assay [2] is 107% (inactive); in assay [2] (setting [8]), 101%; in assay [2] (setting [9]), 114%. Also, the GFP response, % of DMSO is 105% (inactive) in assay [4], 97.2% (inactive) in assay [5], 96.8% in assay [5] (setting [6]) and 95.7% in assay [5] (setting [7]).

As to `COc1ccccc1NC1=C(Cl)C(=O)N(c2ccccc2)C1=O`, the GFP response vs DMSO in assay [1] was 103% (inactive); in assay [1] (setting [6]), 103%; in assay [1] (setting [7]), 103%; in assay [3] it was 103% (inactive). Moreover, the GFP response relative to DMSO in assay [2] was 93.7% (inactive); in assay [2] (setting [8]), 92%; in assay [2] (setting [9]) it was 94.1%. The GFP response, % of DMSO is 97% (inactive) in assay [4], 103% (inactive) in assay [5], 105% in assay [5] (setting [6]) and 101% in assay [5] (setting [7]).

For `C=CCn1c(=N)c(C#N)cc2c(=O)n3ccccc3nc21`, the GFP response vs DMSO in assay [1] is 98% (inactive); in assay [1] (setting [6]), 95.4%; in assay [1] (setting [7]), 93%; in assay [3], 105% (inactive). Moreover, the values for the GFP response relative to DMSO in assay [2], in assay [2] (setting [8]) and in assay [2] (setting [9]) were 99.2% (inactive), 99.2% and 98.3%, respectively. For the same molecule, the GFP response, % of DMSO in assay [4] is 100% (inactive); in assay [5] it was 101% (inactive); in assay [5] (setting [6]), 97.2%; in assay [5] (setting [7]) it was 87.8%.

On to `CC1=NOC(=O)/C1=C\c1ccc(-c2cc(Cl)ccc2Cl)o1`, for which the GFP response vs DMSO in assay [1] was 97.1% (inactive); in assay [1] (setting [6]), 93.9%; in assay [1] (setting [7]), 91.6%; in assay [3] it was 118% (inactive). Besides, the values for the GFP response relative to DMSO in assay [2], in assay [2] (setting [8]) and in assay [2] (setting [9]) were 195% (active), 176% and 186%, respectively. The GFP response, % of DMSO is 100% (inactive) in assay [4], 114% (inactive) in assay [5], 121% in assay [5] (setting [6]) and 102% in assay [5] (setting [7]).

For the molecule `COc1ccc(-c2nc(NC(=O)c3cc(C(C)(C)C)nn3C)sc2C)cc1`, the GFP response vs DMSO in assay [1] is 98.7% (inactive); in assay [1] (setting [6]), 100%; in assay [1] (setting [7]), 99%; in assay [3], 103% (inactive). The results for the GFP response relative to DMSO in assay [2], in assay [2] (setting [8]) and in assay [2] (setting [9]) were 98.9% (inactive), 101% and 99.5%, respectively. Also, the GFP response, % of DMSO in assay [4] is 100% (inactive); in assay [5], 104% (inactive); in assay [5] (setting [6]) it was 103%; in assay [5] (setting [7]), 104%.

For the molecule `Cc1cccn2c(=O)c(/C=C(\C#N)C(=O)NCc3ccco3)c(N3CCOCC3)nc12`, the GFP response vs DMSO in assay [1] is 100% (inactive); in assay [1] (setting [6]), 101%; in assay [1] (setting [7]) it was 99.6%; in assay [3], 99% (inactive). The figures for the GFP response relative to DMSO in assay [2], in assay [2] (setting [8]) and in assay [2] (setting [9]) were 97% (inactive), 97.5% and 96.2%, respectively. Further, the GFP response, % of DMSO in assay [4] was 98% (inactive); in assay [5], 100% (inactive); in assay [5] (setting [6]) it was 103%; in assay [5] (setting [7]), 98.1%.

In the case of `Cc1c(C(=O)Nc2ccccc2)cnn1-c1ccccc1`, the GFP response vs DMSO in assay [1] was 98.2% (inactive); in assay [1] (setting [6]), 97.4%; in assay [1] (setting [7]), 99.2%; in assay [3], 105% (inactive). In addition, the figures for the GFP response relative to DMSO in assay [2], in assay [2] (setting [8]) and in assay [2] (setting [9]) were 103% (inactive), 101% and 105%, respectively. In addition, the GFP response, % of DMSO is 96.8% (inactive) in assay [4], 104% (inactive) in assay [5], 97.2% in assay [5] (setting [6]) and 103% in assay [5] (setting [7]).

Consider `O=C(COc1c(Br)cc(Br)c2cccnc12)N1CCc2ccccc2C1`, for which the GFP response vs DMSO was 98.2% (inactive) in assay [1], 97.8% in assay [1] (setting [6]), 97.2% in assay [1] (setting [7]) and 112% (inactive) in assay [3]. Besides, the GFP response relative to DMSO in assay [2] was 140% (inactive); in assay [2] (setting [8]), 124%; in assay [2] (setting [9]) it was 144%. Moreover, the GFP response, % of DMSO was 93.2% (inactive) in assay [4], 101% (inactive) in assay [5], 102% in assay [5] (setting [6]) and 95.6% in assay [5] (setting [7]).
